Source: ChEMBL document CHEMBL4825712
pIC50: −log10 of the molar value.

Tests used:
Influenza A virus = experiment: Antiviral activity against Influenza A virus A/WSN/33(H1N1) infected in human A549 cells assessed as viral replication measured after 24 hrs by immunofluorescence microscopy; type: functional, organism-based; settings: A/WSN/1933(H1N1); for pIC50: A549, 24 h; for IC90: A549, time 24 hrs
Procedure, shortened: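 A549 cells were infected with A/WSN/33 at MOI 0.01 for 24 h, then fixed in 4% formaldehyde and permeabilized with 0.1% Triton X-100. They were immunostained for NP with an Alexa-488 secondary plus DAPI and imaged on an image cytometer. Percent infection = NP-positive cells divided by total cells.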

A549 = experiment: Cytotoxicity against human A549 cells by MTT assay; type: cell-based
Procedure, shortened: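 MTT assay run according to the manufacturer's instructions, concurrently with NP immunostaining of infected A549 cultures.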

[1] = Selectivity index, ratio of CC50 for human A549 cells to IC50 for antiviral activity against Influenza A virus A/WSN/33(H1N1) infected in human A549 cells; type: toxicity, cell-based; settings: read-out: Selectivity Index
Procedure, shortened: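 Ratio of CC50 to IC50. IC50 came from A549 cells pretreated 2 h with compound, then infected 24 h with WSN-PB2-Nanoluc at MOI 0.02 and read by Nano-Glo luminescence. CC50 was measured by CellTiter-Glo.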

| Compound | pIC50 (Influenza A virus) | IC90 (Influenza A virus) | CC10 (A549) | selectivity ratio [1] | CC50 (A549) |
| --- | --- | --- | --- | --- | --- |
| CCN(c1ccc(F)cc1F)S(=O)(=O)c1ccccc1Cl | < 4.60 | > 25 µM | > 25 µM | – | – |
| Cc1cc(Cl)ccc1N(CC1CC1)S(=O)(=O)c1cc(Cl)ccc1Cl | 6.31 | 2.8 µM | > 5 µM | > 10 | > 5 µM |
| CCN(c1ccc(F)cc1)S(=O)(=O)c1cc(Cl)ccc1Cl | 7.17 | 0.94 µM | > 5 µM | > 74 | > 5 µM |
| Cc1ccccc1N(C(C)C)S(=O)(=O)c1cc(Cl)ccc1Cl | 5.74 | > 5 µM | > 5 µM | > 3 | > 5 µM |
| CCN(c1ccc(CC(=O)O)cc1)S(=O)(=O)c1cc(Cl)ccc1Cl | < 4.60 | > 25 µM | > 25 µM | – | > 25 µM |
| COCCN(c1ccc(Cl)cc1C)S(=O)(=O)c1cc(Cl)ccc1Cl | 5.92 | 6 µM | > 5 µM | > 4 | > 5 µM |
| Cc1cc(Cl)ccc1N(CCF)S(=O)(=O)c1cc(Cl)ccc1Cl | 4.46 | > 5 µM | > 5 µM | > 9 | > 5 µM |
| Cc1ccccc1NS(=O)(=O)c1cc(Cl)ccc1Cl | < 5.30 | > 5 µM | > 5 µM | – | > 5 µM |
| Cc1ccccc1N(C)S(=O)(=O)c1cc(Cl)ccc1Cl | < 5.30 | > 5 µM | > 5 µM | – | > 5 µM |
| CCN(c1ccc(F)cc1F)S(=O)(=O)c1ccc(Cl)cc1Cl | < 4.60 | > 25 µM | > 25 µM | – | – |
| CCN(c1ccc(C)cc1)S(=O)(=O)c1cc(Cl)ccc1Cl | 7.08 | 1.8 µM | > 25 µM | > 298 | > 25 µM |
| CCN(c1ccc(Cl)cc1F)S(=O)(=O)c1cc(Cl)ccc1Cl | 6.82 | 1.8 µM | > 5 µM | > 33 | > 5 µM |
| CCN(c1cnc(C)nc1)S(=O)(=O)c1cc(Cl)ccc1Cl | < 5.30 | – | – | – | – |
| CCN(c1ccc(CCNC(C)=O)cc1)S(=O)(=O)c1cc(Cl)ccc1Cl | < 4.60 | > 25 µM | > 25 µM | – | > 25 µM |
| CCN(c1cnc(C)cn1)S(=O)(=O)c1cc(Cl)ccc1Cl | < 5.30 | – | – | – | – |
| CCN(c1ccc(C)nc1)S(=O)(=O)c1cc(Cl)ccc1Cl | < 5.30 | – | – | – | – |
| CCN(c1ccc(CCO)cc1)S(=O)(=O)c1cc(Cl)ccc1Cl | < 4.60 | > 25 µM | > 25 µM | – | > 25 µM |
| C=CCN(c1ccc(Cl)cc1C)S(=O)(=O)c1cc(Cl)ccc1Cl | 7.43 | 0.43 µM | > 5 µM | > 135 | > 5 µM |
| CCN(c1ccc(F)cc1F)S(=O)(=O)c1cc(F)ccc1Cl | 6.66 | 9.8 µM | – | > 114 | – |
| CCN(c1ccncc1F)S(=O)(=O)c1cc(Cl)ccc1Cl | < 5.30 | – | – | – | – |
| C#CCN(c1ccccc1C)S(=O)(=O)c1cc(Cl)ccc1Cl | 6.42 | 5.1 µM | > 5 µM | > 13 | > 5 µM |
| CCN(c1ccc(F)cc1F)S(=O)(=O)c1cc(Cl)ccc1F | 6.09 | 18.5 µM | – | > 30 | – |
| CCN(c1cnccc1C)S(=O)(=O)c1cc(Cl)ccc1Cl | < 5.30 | – | – | – | – |

| Compound | pIC50 (Influenza A virus) | IC90 (Influenza A virus) | CC10 (A549) | selectivity ratio [1] | CC50 (A549) |
| --- | --- | --- | --- | --- | --- |
| CCN(c1ccc(Cl)cn1)S(=O)(=O)c1cc(Cl)ccc1Cl | < 5.30 | – | – | – | – |
| Cc1cc(Cl)ccc1N(C(F)F)S(=O)(=O)c1cc(Cl)ccc1Cl | 5.89 | > 5 µM | > 5 µM | > 4 | > 5 µM |
| CCN(c1ccccc1Cl)S(=O)(=O)c1cc(Cl)ccc1Cl | 6.82 | 1.5 µM | > 5 µM | > 33 | > 5 µM |
| CCN(c1ccc(CC(=O)N2CCN(C)CC2)cc1)S(=O)(=O)c1cc(Cl)ccc1Cl | < 4.60 | > 25 µM | > 25 µM | – | > 25 µM |
| CCN(c1ccc(F)cc1F)S(=O)(=O)c1cc(F)ccc1F | 5.47 | > 25 µM | > 25 µM | > 7 | – |
| CCN(c1ccc(F)cc1F)S(=O)(=O)c1cc(Cl)cc(Cl)c1 | 6.12 | – | 25 µM | > 33 | – |
| Cc1cc(Cl)ccc1N(CCO)S(=O)(=O)c1cc(Cl)ccc1Cl | < 5.30 | > 5 µM | > 5 µM | – | > 5 µM |
| CCN(c1c(F)cc(Cl)cc1F)S(=O)(=O)c1cc(Cl)ccc1Cl | 6.39 | > 5 µM | 0.025 µM | > 12 | > 5 µM |
| CCN(c1ccncc1Cl)S(=O)(=O)c1cc(Cl)ccc1Cl | < 5.30 | – | – | – | – |
| C#CCN(c1ccc(Cl)cc1C)S(=O)(=O)c1cc(Cl)ccc1Cl | 6.92 | 3.4 µM | > 5 µM | > 42 | > 5 µM |
| C=CCN(c1ccccc1C)S(=O)(=O)c1cc(Cl)ccc1Cl | 6.92 | 0.57 µM | > 5 µM | > 42 | > 5 µM |
| CCN(c1ccccc1C#N)S(=O)(=O)c1cc(Cl)ccc1Cl | 6.77 | 2.1 µM | > 5 µM | > 29 | > 5 µM |
| CCN(c1ccc(F)cc1F)S(=O)(=O)c1cccc(Cl)c1Cl | < 4.60 | > 25 µM | > 25 µM | – | – |
| CCN(c1c(C)cc(Cl)cc1Cl)S(=O)(=O)c1cc(Cl)ccc1Cl | 6.41 | > 5 µM | > 5 µM | > 13 | > 5 µM |
| CCN(c1ccc(C)nn1)S(=O)(=O)c1cc(Cl)ccc1Cl | < 5.30 | – | – | – | – |
| CCN(c1ccccc1)S(=O)(=O)c1cc(Cl)ccc1Cl | 6.07 | 6.9 µM | > 5 µM | > 6 | > 5 µM |
| CCN(c1ccc(F)cc1F)S(=O)(=O)c1ccccc1 | < 4.60 | > 25 µM | > 25 µM | – | – |
| CCN(c1ccc(F)cc1F)S(=O)(=O)c1c(Cl)cccc1Cl | < 4.60 | > 25 µM | > 25 µM | – | – |
| CCN(c1ccc(F)cc1F)S(=O)(=O)c1ccc(Cl)c(Cl)c1 | < 4.60 | > 25 µM | > 25 µM | – | – |
| CCN(c1ccc(F)cc1F)S(=O)(=O)c1cccc(Cl)c1 | 6.31 | 10.3 µM | 10.3 µM | > 51 | – |
| CCOC(=O)Cc1ccc(N(CC)S(=O)(=O)c2cc(Cl)ccc2Cl)cc1 | 7.10 | 5.7 µM | > 5 µM | > 63 | > 5 µM |
| CCN(c1ccc(CCN)cc1)S(=O)(=O)c1cc(Cl)ccc1Cl | < 4.60 | > 25 µM | > 25 µM | – | > 25 µM |
